Test results from ChEMBL document CHEMBL1131155, “Design of new topoisomerase II inhibitors based upon a quinobenzoxazine self-assembly model” (J Med Chem, 1998).

Legend:
B16 = assay: The compound was tested for the concentration to inhibit 50% of B16 murine melanoma cells.; format: functional, cell-based; details: Mus musculus
Summary of the method: (§1)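 Exponentially growing cells seeded on day 0. Graded compound concentrations added in duplicate on day 1, then incubated at 37 °C. MTT (1 mg/mL in PBS) given for 4 h at 37 °C and formazan dissolved in 0.4 N HCl/isopropanol. Absorbance read at 570 nm against a 630 nm reference. IC50 derived from the dose-response curve.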

MDA-MB-231 = assay: The compound was tested for the concentration to inhibit 50% of MDA-231 breast cancer cell lines.; format: functional, cell-based; details: Homo sapiens; summary of the method: as §1
HT-29 = assay: The compound was tested for the concentration to inhibit 50% of HT-29 colon cells.; format: functional, cell-based; details: Homo sapiens; summary of the method: as §1
Nucleic Acid = assay: Tested for the DNA unwinding concentration that causes a shift of the topoisomers from the original to the middle position between the relaxed and the supercoiled bands.; format: functional
Summary of the method: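 Supercoiled pHOT1 DNA (0.25 μg) relaxed with 5 units topo I, 37 °C for 30 min. Drug at various concentrations then added and incubated a further 30 min. Stopped with 1% SDS, proteinase K treatment at 56 °C, and chloroform-isoamyl alcohol extraction. Topoisomers run on 1% agarose in TPE with 0.2 μg/mL chloroquine, 10 V for 20 h. Gel post-stained with ethidium and scanned.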

DU-145 = assay: The compound was tested for the concentration to inhibit 50% of DU-145 prostate cells.; format: functional, cell-based; details: Homo sapiens; summary of the method: as §1
DNA topoisomerase II = DNA topoisomerase II (Homo sapiens, UniProt P11388+Q02880); assay: Inhibition of topoisomerase II as conversion of catenated to decatenated KDNA; format: protein assay
Summary of the method: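 kDNA (0.25 μg) preincubated 10 min with varied compound levels in 50 mM Tris-HCl pH 8, 120 mM KCl, 10 mM MgCl₂, 0.5 mM ATP and DTT. Then 2 units human topo II (170-kDa form) added, 37 °C for 30 min. Stopped with sarkosyl stop buffer. Products resolved on 1% agarose with ethidium bromide and quantified by fluorescence scanning.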

NCI-H226 = assay: The compound was tested for the concentration to inhibit 50% of H226 non-small cell lung cells.; format: functional, cell-based; details: Homo sapiens; summary of the method: as §1
Raji = assay: The compound was tested for the concentration to inhibit 50% of Raji lymphoma cells.; format: functional, cell-based; details: Homo sapiens; summary of the method: as §1

IC50 (B16) [µM]	IC50 (MDA-MB-231) [µM]	IC50 (HT-29) [µM]	IC50 (DU-145) [µM]	IC50 (DNA topoisomerase II) [µM]	IC50 (NCI-H226) [µM]	IC50 (Raji) [µM]	Compound	DNA unwinding concentration (Nucleic Acid) [µM]
0.17	0.16	0.16	0.16	0.51	0.09	0.05	N[C@H]1CCN(c2c(F)cc3c(=O)c(C(=O)O)cn4c3c2Oc2ccccc2-4)C1	50
0.045	> 1000	6.8	0.075	0.64	> 100	0.0072	O=C(O)c1cn2c3c(c(N4CCNCC4)c(F)cc3c1=O)Oc1cc3ccccc3cc1-2	> 100
2.1	2.2	2	0.84	9.6	2.1	0.8	O=C(O)c1cn2c3c(c(N4CCNCC4)c(F)cc3c1=O)Oc1ccc3ccccc3c1-2	> 100
0.04	0.027	0.03	0.017	0.55	0.022	0.018	NC1CCN(c2c(F)cc3c(=O)c(C(=O)O)cn4c3c2Oc2c-4ccc3ccccc23)C1 (stereo unspecified)	
0.68	0.35	0.36	0.36	1.22	2.4	0.16	N[C@@H]1CCN(c2c(F)cc3c(=O)c(C(=O)O)cn4c3c2Oc2ccc3ccccc3c2-4)C1	35
0.65	0.38	0.36	0.14	1.84	0.2	0.21	O=C(O)c1cn2c3c(c(N4CCNCC4)c(F)cc3c1=O)Oc1c-2ccc2ccccc12	> 100
0.02	0.01	0.023	0.03	0.44	0.014	0.029	N[C@H]1CCN(c2c(F)cc3c(=O)c(C(=O)O)cn4c3c2Oc2cc3ccccc3cc2-4)C1	13
0.44	0.15	0.18	0.2	0.77	0.14	0.086	NC1CCN(c2c(F)cc3c(=O)c(C(=O)O)cn4c3c2Oc2ccc3ccccc3c2-4)C1 (stereo unspecified)	
0.14	0.021	0.022	0.048	0.42	0.022	0.032	N[C@@H]1CCN(c2c(F)cc3c(=O)c(C(=O)O)cn4c3c2Oc2cc3ccccc3cc2-4)C1	15
0.02	0.005	0.026	0.03	0.24	0.013	0.034	N[C@@H]1CCN(c2c(F)cc3c(=O)c(C(=O)O)cn4c3c2Oc2c-4ccc3ccccc23)C1	3
0.1	0.023	0.028	0.025	0.77	0.004	0.038	NC1CCN(c2c(F)cc3c(=O)c(C(=O)O)cn4c3c2Oc2cc3ccccc3cc2-4)C1 (stereo unspecified)	
0.18	0.084	0.051	0.064	0.49	0.027	0.02	N[C@H]1CCN(c2c(F)cc3c(=O)c(C(=O)O)cn4c3c2Oc2c-4ccc3ccccc23)C1	10
0.13	0.19	0.27	0.14	0.72	0.13	0.082	N[C@H]1CCN(c2c(F)cc3c(=O)c(C(=O)O)cn4c3c2Oc2ccc3ccccc3c2-4)C1	19
